Compound activity from PubChem.
A selection: hits, their analogues and other compounds. The true share with any hit is near 1.8%.
M4 PAM: potentiates acetylcholine response at human M4 receptor. 360,000 tested, 0.4% active. AID 624126. CHO-K1 hM4/Gqi5, Fluo-8 calcium fluorescence, ACh EC20; 0% = ACh EC20, 100% = maximal ACh. activation, % at 3 µM. P08173;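 active means activation above its plate's cutoff, the mean activation of sample wells plus 3 SD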
Target sequence (P08173 whole entry, looked up): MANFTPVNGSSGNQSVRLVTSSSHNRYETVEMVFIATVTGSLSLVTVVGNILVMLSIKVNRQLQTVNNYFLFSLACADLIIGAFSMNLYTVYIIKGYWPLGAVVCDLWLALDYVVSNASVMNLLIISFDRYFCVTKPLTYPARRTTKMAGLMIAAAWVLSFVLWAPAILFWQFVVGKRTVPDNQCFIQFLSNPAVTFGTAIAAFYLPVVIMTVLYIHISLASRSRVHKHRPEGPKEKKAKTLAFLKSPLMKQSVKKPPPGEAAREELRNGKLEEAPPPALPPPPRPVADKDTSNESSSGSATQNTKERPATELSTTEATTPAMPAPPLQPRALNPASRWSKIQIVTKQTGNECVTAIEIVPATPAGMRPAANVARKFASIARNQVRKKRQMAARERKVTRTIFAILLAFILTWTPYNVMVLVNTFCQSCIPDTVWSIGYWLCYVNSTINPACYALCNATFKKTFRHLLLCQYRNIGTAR
CHRM5 agonist: CHRM5 agonism in calcium assay; P08912; CHO-K1 hM5 cells, Fluo-8 calcium fluorescence; 0% DMSO wells, 100% maximal acetylcholine response; activation, % at 3 µM; 360,000 tested, 0.19% active; AID 624037;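 active means activation above the run's mean over test compounds plus 3 SD, cut at about 23% in these data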;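 further: signal is peak over basal fluorescence ratio across the kinetic read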
CHRM4 antagonist: blocks acetylcholine activation of human M4 receptor; P08173; CHO-hM4 cells, ACh EC80, Fluo-8 calcium fluorescence; inhibition, % at 3 µM; 360,000 tested, 0.73% active; AID 624125;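 active means inhibition above its plate's cutoff, the mean inhibition of sample wells plus 3 SD, cut at about 27% in these data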;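 further: 0% = acetylcholine EC80 with DMSO and 100% = DMSO without agonist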
M5 PAM: CHRM5 positive allosteric modulation | P08912 | CHO-K1 hM5, Fluo-8 calcium, ACh EC20 PAM; 0% = ACh EC20, 100% = ACh EC100 | activation, % at 3 µM | 360,000 tested, 0.3% active | AID 624038;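 active means activation above the run cutoff, the mean activation of all test compounds plus 3 SD, cut at about 18% in these data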
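Replicates: One well per compound, no replicates | System: Human M5 receptor in CHO-K1 cells | Benchmarks: Low control EC20 acetylcholine (0%), high control EC100 acetylcholine (100%) | Probe or stimulus: Acetylcholine, EC20 level | Times: Fluo-8 loading 80 min at 37 °C plus 30 min room temperature | Signal: Intracellular calcium via Fluo-8 fluorescence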
CHRM5 antagonist: blocks acetylcholine activation of human M5 receptor. inhibition, % at 3 µM. CHO-hM5 cells, Fluo-8 calcium fluorescence, ACh EC80. AID 624040. P08912. 360,000 tested, 0.59% active;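 active means inhibition above a per-plate cutoff, the mean of that plate's test compounds plus 3 SD, cut at about 27% in these data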;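 further: 0% = acetylcholine EC80 with DMSO and 100% = DMSO without agonist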
M4 ag: agonists of human muscarinic M4 receptor (CHRM4) | activation, % at 3 µM | AID 624127 | 360,000 tested, 0.14% active | P08173 | CHO-K1 hM4/Gqi5, Fluo-8 calcium fluorescence; vehicle 0%, full acetylcholine response 100%;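 active means activation above the run mean over all test wells plus 3 SD, cut at about 32% in these data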;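 further: peak over basal fluorescence ratio per well then scaled between controls; 0% = DMSO wells and 100% = acetylcholine at EC100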
* hit, by the source's call.

SMILES	M4 PAM	CHRM5 agonist	CHRM4 antagonist	M5 PAM	CHRM5 antagonist	M4 ag
N#C/C(=C/c1ccc(N2CCCCC2)o1)C(=O)Nc1ccc(Cl)cc1	-19	56*	45*	-26	55*	170*
N#Cc1ccc(-c2ccc(F)cc2)nc1Oc1ccc(Cl)c(Cl)c1	33*	-3	-2	1	2	1
CS(=O)(=O)c1ccc2nc(NC(=O)c3ccc(Cn4cc(Br)cn4)o3)sc2c1	-8	2	5	-11	28*	14
O=C(NCc1ccccc1Cl)[C@H]1CCCN1C(=O)[C@H]1CCCN1C(=O)c1cccc2ccccc12	2	3	-3	-6	7	3
COc1ccccc1CNc1nc(NCc2cccc(OC)c2OC)c2sccc2n1	-12	2	22	-20	31*	16
NC(=O)c1cc([N+](=O)[O-])c(Cl)cc1NCc1cccnc1	4	-10	6	1	16	1
O=C(Nc1ccccc1)Nc1cc([N+](=O)[O-])ccc1F	3	6	-11	-14	5	11
CCN(CC)c1ccc(C(=C2C=CC(=[N+](CC)CC)C=C2)c2ccc(N(CC)CC)cc2)cc1	-9	19	43*	-17	36*	11
COc1ccccc1-c1c(C(F)(F)F)oc2cc(OC(=O)c3ccc([N+](=O)[O-])cc3)ccc2c1=O	21*	7	-8	-6	3	8
CC1(c2nnnn2-c2ccc3c(c2)OCCO3)CCC(=O)N1C1CC1 (stereo unspecified)	13	2	-4	-3	4	0
CC(OC(=O)/C(C#N)=C/c1ccc(N(C)C)cc1)C(=O)N(C)Cc1ccccc1 (stereo unspecified)	-13	32*	6	-11	12	19
CC(C)(CN1CCN(c2ccccc2)CC1)NS(=O)(=O)c1ccccc1	14	-2	31*	-3	-2	4
COc1ccc(CCNC(=O)CS(=O)(=O)c2cn(CC(=O)N(C(C)C)C(C)C)c3ccccc23)cc1OC	-2	-3	2	1	4	1
Cc1cccc(NCC(=O)N/N=C\c2c[nH]c3ccccc23)c1	-11	-6	28*	-8	11	4
COc1ncnc2c1ncn2CCCN[C@H](C)c1cccc2ccccc12	6	0	-15	-3	6	1
O=S(=O)(NC1CCCC1)c1ccc(S(=O)(=O)NC2CCCC2)cc1	0	28*	11	-8	2	9
N#C/C(=C\c1ccc(N2CCOCC2)o1)C(=O)NCCc1ccccc1	-13	47*	3	-23	16	34*
COc1ccc(CN2CCC[C@]3(N[C@H](c4ccc(OC)cc4)[C@@H]4C(=O)N(C)C(=O)[C@@H]43)C2=O)cc1	5	1	-14	3	-4	1
Cc1cccc(NC(=S)NN2CCN(C)CC2)c1C	5	-5	1	-3	2	0
COc1ccc(C(=O)/C=C2/C(=O)Nc3ccccc32)c(OC)c1	-15	6	29*	-2	13	9
COc1cc(C(=O)COC(=O)c2cc([N+](=O)[O-])ccc2N2CCOCC2)ccc1OC(F)F	-4	-6	28*	-9	7	2
CCOC(=O)c1ccccc1NC(=O)COC(=O)CSc1ccccc1	21*	-1	-4	2	-2	0
O=C(Oc1cccc(C(=S)N2CCOCC2)c1)c1ccc([N+](=O)[O-])cc1	1	0	-4	-2	13	3
Cc1cccc(C)c1NC(=O)CS(=O)CC(=O)NCC1OCCc2ccccc21 (stereo unspecified)	8	2	-6	23*	4	1
COc1ccc2oc(C(=O)Nc3nccs3)c(C)c2c1	7	-4	-3	6	0	1
O=C(CNC(=O)c1ccco1)OCc1cccc(Cl)c1	0	-3	0	4	-2	1
O=C(NCCNC(=O)c1ccc(Cl)cc1Cl)c1ccco1	16*	-2	-16	6	-11	1
